# HMGR II inh – blocks class II HMG-CoA reductase of Enterococcus faecalis; purified E. faecalis HMGR, NADPH absorbance 340 nm kinetic; inhibition, % at 10 µM; 190,000 compounds, 0.41% hits; AID 1066;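 active means inhibition above a set limit, the median over all tested compounds plus 3 SD, cut at about 9.5% in these data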;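 further: enzyme runs in reverse so mevalonate oxidation gives rising NADPH absorbance; 0% = complete reaction with DMSO and 100% = background rate lacking mevalonate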
# TNAP inh noacc – blocks human TNAP activity with no phosphate acceptor present; inhibition, % at 20 µM; AID 1012; purified TNAP, CDP-star luminescence, 30 min; 200,000 compounds, 0.26% hits;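 active means tissue-nonspecific alkaline phosphatase inhibition above about 50% at 20 µM in the single-dose screen, limit read from the data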;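 further: 0% = DMSO negative control and 100% = EDTA positive control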
# Target sequence (P05186 whole entry, looked up): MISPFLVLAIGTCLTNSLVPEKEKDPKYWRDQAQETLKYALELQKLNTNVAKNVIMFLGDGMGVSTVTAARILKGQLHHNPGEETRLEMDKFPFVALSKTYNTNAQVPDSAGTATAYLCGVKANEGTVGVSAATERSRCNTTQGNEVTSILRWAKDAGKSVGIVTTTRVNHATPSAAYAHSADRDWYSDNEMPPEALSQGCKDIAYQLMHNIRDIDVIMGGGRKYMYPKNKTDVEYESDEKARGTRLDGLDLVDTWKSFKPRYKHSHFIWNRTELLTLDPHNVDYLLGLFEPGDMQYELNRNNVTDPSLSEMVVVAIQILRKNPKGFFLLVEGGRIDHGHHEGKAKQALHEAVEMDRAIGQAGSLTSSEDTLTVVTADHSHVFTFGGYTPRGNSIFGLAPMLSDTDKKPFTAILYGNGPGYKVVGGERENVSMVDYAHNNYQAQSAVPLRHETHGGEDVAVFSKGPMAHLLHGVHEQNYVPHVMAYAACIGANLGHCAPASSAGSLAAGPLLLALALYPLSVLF
# TNAP inh hiacc – blocks human TNAP under high phosphate acceptor concentration; inhibition, % at 20 µM; AID 1135; P05186; purified TNAP, CDP-star luminescence, 1 M DEA; 200,000 compounds, 0.03% hits;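 active means over 50% inhibition of tissue-nonspecific alkaline phosphatase at 20 µM in the single-dose screen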;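 further: plate controls were DMSO wells for no effect and EDTA-quenched wells as full inhibition for full effect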
# INS promoter inh – TRM-6 insulin promoter activity inhibition; TRM-6 cells (human fetal islet line), insulin promoter-eGFP reporter, imaging; reporter expression induced with tamoxifen; inhibition, % at 2 µM; 130,000 compounds, 0.9% hits;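 active means inhibition above the mean plus 3 SD, with well images judged a real hit on visual review, cut at about 60% in these data, passing the limit was not always enough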
# TNAP act hi DEA – increases human TNAP activity under high phosphate acceptor concentration; purified TNAP, CDP-star luminescence, 1 M DEA, 30 min; stronger effect = higher value; 0 = EDTA background, 1 = DMSO-only activity; activation factor at 20 µM; 200,000 tested, under 10 active; AID 1136;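 active means activation factor at least 2 at 20 µM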
#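 Dosing: 20 µM single point. System: human TNAP. Amount: TNAP 1/800 final. Incubation: 30 min, room temperature. Read-out: TNAP activation factor scaled between EDTA and DMSO control wells. Signal: luminescence from CDP-star hydrolysis. Medium: 1 M DEA, pH 9.8, Mg2+, Zn2+. Control set: EDTA negative control, DMSO positive control.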
# Starred values were filed as active, the others as inactive; x = no result given. This is a sample that favours compounds with a hit; in the whole collection about 1.2% have one here.
SMILES,HMGR II inh,TNAP inh noacc,TNAP inh hiacc,INS promoter inh,TNAP act hi DEA
CN(CCc1ccccn1)c1ncnc2[nH]ncc12,-1,-68,-2,75*,1
Cc1ccc(-c2cc(C(=O)N/N=C/c3c[nH]c4ccccc34)[nH]n2)cc1,2,71*,10,-120,0.9
O=C1Nc2ccccc2N(O)N1c1cc(-c2ccccc2)[nH]n1,-6,81*,-2,85*,1
COCCNC(=O)c1c[nH]c2ccc(OC)cc2c1=O,-1,-10,-5,21,1
CC1=C(C(=O)OC(C)C)C(c2ccc(C)o2)NC(=O)N1 (stereo unspecified),11*,-15,-6,31,1.1
O=C(COC(=O)CCc1c[nH]c2ccccc12)NC1CCS(=O)(=O)C1 (stereo unspecified),15*,-6,2,14,1
Cc1cccc(C)c1NC(=S)N(Cc1ccccc1)Cc1cccs1,-5,-19,-3,47,1
O=C(Cn1cnc([N+](=O)[O-])n1)N/N=C/c1ccc(O)cc1O,4,-122,2,x,1
CC(=O)c1ccc(NC(=O)C(C)OC(=O)COc2ccc(C#N)cc2)cc1 (stereo unspecified),-7,-2,-6,24,1.1
COc1ccc(N2CCN(c3ccc(N4C(=O)COCC4=O)cc3[N+](=O)[O-])CC2)cc1,2,-3,4,-4,1
S=C(NCCc1cnc[nH]1)NC1CCCC1,-5,-11,-5,x,1
O=C(O)C1CCC(CNCc2ccccc2Cl)CC1 (stereo unspecified),3,-4,-4,x,1
Cc1ccc(-c2csc(C(C#N)=C3CCCC3)n2)cc1,1,-10,-2,75*,1
COC(=O)C1=C(C)N=C2SC(C#N)=C(N)N2C1c1cccc(OC)c1 (stereo unspecified),-3,-7,1,100*,1
CCN(CC)S(=O)(=O)c1cccc(-c2nnc(SCc3nc4ccccc4s3)o2)c1,3,-12,-3,87*,1
CC(C)COc1ccc(-c2cc(C(=O)NN)[nH]n2)cc1,3,-67,1,53,1
CCOc1cc(S(=O)(=O)N2CCCC2)c(C)cc1C,-3,-8,-8,x,1.1
NC(=O)C1CCN(C(=O)/C=C/c2ccco2)CC1,-2,-5,0,0,1
COCCCNC(=O)c1c(NC(=O)C2COc3ccccc3O2)sc2c1CCCC2 (stereo unspecified),-4,-4,-3,87*,1
O=C(NCCN1CCN(c2ccccc2)CC1)c1ccc2c(c1)[nH]c(=S)n1c3ccccc3nc21,9.6*,-4,-4,-86,1
COc1ccc2c3c(cccc13)NN=C2C,x,x,x,79*,x
CCCc1nccn1S(=O)(=O)c1cc(OC)ccc1OC,-1,-6,-2,75*,1
CCC(CC)C(=O)Nc1cc(C(=O)NCCc2ccccc2)ccc1Cl,3,-14,-7,x,1.1
Cc1c(N=C2Nc3cccc4cccc2c34)c(=O)n(-c2ccccc2)n1C,-1,-3,10,-9,0.9
c1ccc(-n2ncc3c2ncn2nnnc32)cc1,0,2,-5,x,1
SMILES,HMGR II inh,TNAP inh noacc,TNAP inh hiacc,INS promoter inh,TNAP act hi DEA
O=C(CN1CCN(c2ccccc2O)CC1)NC(=O)NC1CCCC1,-1,-10,-3,33,1
CCOc1ccc(Br)cc1CC(=O)O,-4,x,x,81*,x
Cc1nc2ccc(NC(=O)N3CCSCC3)cc2nc1C,1,-2,-1,77*,1
CCN(CC)CCOC(=O)c1ccc(Cl)cc1,1,-12,-5,-25,1
O=C(Cc1ccccc1)NCC(=O)N/N=C/c1ccc(Cl)cc1,-3,1,0,17,1
O=C(Nc1cccs1)Nc1ccc(Br)cc1F,-3,-10,0,70*,1
COc1ccc(NC(=O)N(Cc2cc3ccc(OC)cc3[nH]c2=O)CC2CCCO2)cc1 (stereo unspecified),17*,-4,-4,x,1
CCOC(=O)CC(Nc1nc(N2CCOCC2)nc(N2CCOCC2)n1)c1ccccc1Cl (stereo unspecified),0,-3,-2,x,1
S=C(Nc1ccc2cn[nH]c2c1)Nc1ccc(Cl)cc1Cl,8,-7,2,-15,1
COC(=O)CSC1=NS(=O)(=O)c2ccccc21,1,-28,-3,-100,1
NC(=O)CCC(NS(=O)(=O)c1ccc(Cl)cc1)C(=O)NCc1ccccc1 (stereo unspecified),-9,-3,-2,x,1
O=C(Nc1ccc2ccccc2c1)NC1CCS(=O)(=O)C1 (stereo unspecified),-1,-6,-2,67,1
COC(=O)NC(=S)Nc1ccc(Oc2ccc(Cl)cc2Cl)c(Cl)c1,-4,-9,-3,-37,1
COc1ccc(CC(=O)Nc2ccc(-c3ccc4nnc(C)n4n3)cc2)cc1OC,-3,-6,-5,-61,1
O=C(CS(=O)(=O)Cc1ccccc1)NCc1ccco1,9.8*,-15,-6,33,1.1
CC(C)CC(C(=O)NC(C)(C)C)N(CC1CCCO1)C(=O)c1snc(C(N)=O)c1N (stereo unspecified),-2,-4,-3,-133,1
Cc1nn(C)c(C)c1CNC(=O)/C=C/c1ccccc1F,-2,-4,1,71*,1
CCOC(=O)N1CCN(C(=S)NC)CC1,1,-21,-7,72*,1.1
COc1ccc(N(CCCN2C(=O)c3cccc4cccc(c34)C2=O)C(=O)c2cccc(OC)c2)cc1,-1,-7,-3,x,1
Cc1ccc(N2C=Nc3ccc(C)c4nc(C)cc2c34)cc1,4,-3,5,85*,0.9
Cc1ccc(-c2cc(C(=O)N/N=C/c3cccnc3)n[nH]2)o1,-3,71*,-1,-8,1
O=C(COc1ccc(Br)cc1)N/N=C1\SCC(=O)N1c1ccc(F)cc1,-8,-20,2,93*,1
COC(=O)/C(C#N)=C1/C=Cc2ccccc2N1C,-3,-4,-1,81*,1
CC(=O)c1c(C)nc2cc(Cl)ccc2c1N,2,-8,-3,96*,1
COc1ccccc1NS(=O)(=O)c1cc(NC(=O)c2ccc3c(c2)OCCO3)ccc1C,-6,-7,-2,-44,1
Nc1ncnc2c1cnn2-c1ccccc1,-2,-18,-8,36,1.1
CCc1nc2oc3ccccc3c(=O)c2c(=O)n1Cc1ccccc1,-2,-14,-7,7,1.1
